Here are results for five molecules from ChEMBL document CHEMBL3822410, “Novel substituted isoxazole FXR agonists with cyclopropyl, hydroxycyclobutyl and hydroxyazetidinyl linkers: Understanding and improving key determinants of pharmacological properties” (Bioorg Med Chem Lett, 2016).

The structures appear in SMILES notation. Values after ≈ are worked out from the molar mass of the structure shown. Active and inactive are the calls of the source. The rule behind the calls is not given here.

Data set [1] is described as follows: Aqueous solubility of the compound. Format: physicochemical. The conditions noted are these: buffer.
The nature of data set [2]: Permeability of the compound assessed as compound influx measured after 16 hrs by PAMPA assay. Format: ADME. In a few lines:
(§1)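 PAMPA, 16 h at rt. Flux = [C_acceptor/(C_donor + C_acceptor)] × 100 × 2. Membrane enrichment = C_membrane × 2/(C_acceptor + C_donor), membrane phase extracted into a volume equal to the acceptor or donor compartment.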

In data set [3] the target is T1, Nuclear receptor subfamily 1 group I member 2 (Homo sapiens, UniProt O75469).
T1 sequence (O75469 whole entry): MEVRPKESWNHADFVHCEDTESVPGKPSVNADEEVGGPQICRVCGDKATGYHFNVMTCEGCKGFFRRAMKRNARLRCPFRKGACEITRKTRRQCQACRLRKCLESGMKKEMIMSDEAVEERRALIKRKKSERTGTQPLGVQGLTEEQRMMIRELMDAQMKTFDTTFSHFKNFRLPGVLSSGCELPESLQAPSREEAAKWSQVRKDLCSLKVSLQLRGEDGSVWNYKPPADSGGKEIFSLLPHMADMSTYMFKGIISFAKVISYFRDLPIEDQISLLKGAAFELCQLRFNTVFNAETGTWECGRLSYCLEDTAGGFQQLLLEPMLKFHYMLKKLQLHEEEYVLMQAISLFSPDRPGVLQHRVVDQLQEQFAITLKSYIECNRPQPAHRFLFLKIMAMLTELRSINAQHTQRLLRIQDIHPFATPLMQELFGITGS
Put plainly: Agonist activity at PXR (unknown origin) up to 5 uM.

The nature of data set [4]: Permeability of the compound assessed as compound enrichment in membrane compartment measured after 16 hrs by PAMPA assay relative to control. Format: ADME. Summed up: as §1
The target in data set [5] is T2, Bile acid receptor (Homo sapiens, UniProt Q96RI1).
T2 sequence (Q96RI1 whole entry): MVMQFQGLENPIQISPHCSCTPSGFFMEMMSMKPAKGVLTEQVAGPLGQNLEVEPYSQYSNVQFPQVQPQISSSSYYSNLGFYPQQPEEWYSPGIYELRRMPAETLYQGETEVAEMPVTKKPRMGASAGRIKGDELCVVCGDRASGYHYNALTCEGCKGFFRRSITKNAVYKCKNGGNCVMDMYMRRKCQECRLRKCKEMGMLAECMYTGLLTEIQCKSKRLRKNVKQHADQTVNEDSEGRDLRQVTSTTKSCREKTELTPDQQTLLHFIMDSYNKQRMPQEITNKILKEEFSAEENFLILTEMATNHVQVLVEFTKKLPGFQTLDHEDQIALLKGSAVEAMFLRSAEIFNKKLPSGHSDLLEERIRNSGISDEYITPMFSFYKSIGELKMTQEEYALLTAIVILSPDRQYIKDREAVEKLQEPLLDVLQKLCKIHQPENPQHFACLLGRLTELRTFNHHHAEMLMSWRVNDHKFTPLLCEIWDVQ
In words: Agonist activity at GST-tagged FXR LBD (187 to 472 residues) (unknown origin) assessed as FXR interaction with b-CPSSHSSLTERHKILHRLLQEGSPS-COOH by FRET assay.

Data set [6] deals with T3, Bile acid receptor (Homo sapiens) (UniProt Q96RI1).
T3 sequence (whole entry): T2 sequence (Q96RI1 whole entry)
Put plainly: Agonist activity at C-terminal Gal4-tagged human FXR (187 to 472 residues) expressed in HEK-293 cells co-expressing pFRluc by mammalian one hybrid assay relative to GW4064. It is filed as cell-based. The conditions noted are these: HEK293. Summed up: (§2)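 Transient transfection of HEK293 cells with Gal4 DBD–human FXR LBD (187–472) chimera under CMV promoter plus pFRluc Gal4-driven firefly luciferase reporter. Cells treated with serial compound dilutions. EC50 from at least three experiments; efficacy is extrapolated maximum signal of the dose-response, GW4064 set to 100%.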

In data set [7] the target is T2, Bile acid receptor. In words: Agonist activity at C-terminal Gal4-tagged human FXR (187 to 472 residues) expressed in HEK-293 cells co-expressing pFRluc by mammalian one hybrid assay. It is filed as cell-based, HEK293. In a few lines:
as §2

For data set [8], the target named is T3, Bile acid receptor (Homo sapiens). In words: Agonist activity at GST-tagged FXR LBD (187 to 472 residues) (unknown origin) assessed as FXR interaction with b-CPSSHSSLTERHKILHRLLQEGSPS-COOH by FRET assay relative to GW4064.
Data set [9] is described as follows: Apparent oral volume of distribution in C57BL/6J mouse at 5 mg/kg. Format: ADME, organism-based. Conditions: in vivo. Summed up:
(§3)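 Mice dosed 5 mg/kg orally and 1 mg/kg intravenously; bioavailability from both arms, all other parameters (AUC, Cmax, T1/2, Cl/F, Vd/F) calculated from the oral arm.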

In data set [10] the test system is Mus musculus. Put plainly: Reduction in total cholesterol level in high fat diet enriched with cholesterol fed C57BL/6J mouse plasma at 10 mg/kg, po through gavage for 10 days measured after 4 hrs of final dosage relative to vehicle treated-control. It is filed as functional, organism-based. In a few lines:
(§4)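 C57BL/6J mice pre-fed and kept on high fat diet (60% kcal fat) with 1% (w/w) cholesterol; 10 mg/kg by oral gavage for 10 days. Plasma total cholesterol and triglycerides taken at sacrifice 4 h after final dose, expressed as % change versus vehicle group.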

A short description of data set [11]: Oral bioavailability in C57BL/6J mouse at 5 mg/kg. Format: ADME, organism-based. The conditions noted are these: in vivo. Summed up: as §3
The nature of data set [12]: Cmax in C57BL/6J mouse at 5 mg/kg, po and 1 mg/kg, iv. Format: ADME, organism-based. The conditions noted are these: in vivo. In a few lines:
as §3

Data set [13] in a line: Apparent oral clearance in C57BL/6J mouse at 5 mg/kg. It is filed as ADME, organism-based. Conditions: in vivo. In a few lines:
as §3

Data set [14] has as its system Mus musculus. In words: Reduction in total triglyceride level in high fat diet enriched with cholesterol fed C57BL/6J mouse plasma at 10 mg/kg, po through gavage for 10 days measured after 4 hrs of final dosage relative to vehicle treated-control. Format: functional, organism-based. Summed up: as §4
The nature of data set [15]: AUC in C57BL/6J mouse at 5 mg/kg, po and 1 mg/kg, iv. Format: ADME, organism-based. Conditions: in vivo. In a few lines:
as §3

Data set [16] in a line: Half life in C57BL/6J mouse at 5 mg/kg, po and 1 mg/kg, iv. It is filed as ADME, organism-based. Conditions: in vivo. In a few lines:
as §3

For `O=C(O)c1cncc(N2CC(O)(c3ccc(OCc4c(-c5c(Cl)cccc5Cl)noc4C4CC4)cc3Cl)C2)c1`, in data set [1], the concentration in solution (solubility) was 197 µM (≈ 116 µg/mL). For the same molecule, the permeability in [2] worked out at 35%. In addition, the Activity entry in data set [3] is “Not Active”. In addition, in data set [4], the “fold change (FC)” value came out at 3. In addition, the figures for the EC50 on Bile acid receptor [5] and on Bile acid receptor [7] were 7 nM and 552 nM, respectively. For the same molecule, the Efficacy was found to be 71% in [6] and 102% in [8].
In the case of `O=C(O)c1cccc([C@H]2C[C@](O)(c3ccc(OCc4c(-c5c(Cl)cccc5Cl)noc4C4CC4)cc3Cl)C2)c1`, in [2], the permeability is 24%. The Vd/F in data set [9] came out at 0.3 L/kg. Besides, the outcome in the data set on Mus musculus [10] and in the data set with Mus musculus [14] was Active. In addition, the “fold change (FC)” value in data set [4] was 27. In data set [11], this molecule gave a bioavailability of 49%. This molecule gave a Cmax in data set [12] of 9800 ng/mL. Further, the results for the EC50 at Bile acid receptor [5] and at Bile acid receptor [7] were 29 nM and 25 nM, respectively. Moreover, the CL/F in [13] stood at 4.7 mL/min/kg. The AUC in data set [15] was found to be 8600 ng·h/mL. In addition, in data set [16], the half-life is 36 min. The Efficacy turned out to be 79% in data set [6] and 100% in data set [8].
`CC(C)n1nc(C(=O)O)cc1[C@H]1C[C@](O)(c2ccc(OCc3c(-c4c(Cl)cccc4Cl)noc3C3CC3)cc2Cl)C1` had a solubility in [1] of 171 µM (≈ 105 µg/mL). For the same molecule, the permeability in [2] is 46%. Also, the Vd/F in [9] was 0.8 L/kg. In addition, the outcome in the data set with Mus musculus [10] and in the data set on Mus musculus [14] was Active. In addition, the Activity entry in data set [3] is given as “Not Active”. In addition, the “fold change (FC)” value in [4] was 11. In [11], the bioavailability is 18%. In addition, in data set [12], the Cmax stood at 1470 ng/mL. Further, the EC50 at Bile acid receptor [5] amounted to 9 nM; at Bile acid receptor [7], 110 nM. Besides, the CL/F in data set [13] stood at 16 mL/min/kg. Moreover, the AUC in [15] came to 960 ng·h/mL. Besides, the half-life in data set [16] was 36 min. In addition, the Efficacy worked out at 78% in data set [6] and 100% in data set [8].
Turning to `O=C(O)c1ccc(C2CC2c2ccc(OCc3c(-c4c(Cl)cccc4Cl)noc3C3CC3)cc2Cl)cc1` (racemic), in [2], the permeability amounted to 14%. Also, the Vd/F in data set [9] was found to be 3.6 L/kg. Moreover, the outcome in the data set with Mus musculus [10] and with Mus musculus [14] was Active. In addition, the “fold change (FC)” value in [4] is 30. In data set [11], this molecule returned a bioavailability of 44%. The Cmax in data set [12] came out at 280 ng/mL. For the same molecule, the values for the EC50 at Bile acid receptor [5] and on Bile acid receptor [7] were 131 nM and 76 nM, respectively. Moreover, the CL/F in data set [13] stood at 85 mL/min/kg. For the same molecule, the area under the curve (AUC) in [15] turned out to be 430 ng·h/mL. Further, in data set [16], the half-life is 30 min. In addition, the Efficacy stood at 85% in [6] and 100% in [8].
For `CC(C)n1nc(C(=O)O)cc1C1CC1c1ccc(OCc2c(-c3c(Cl)cccc3Cl)noc2C2CC2)cc1Cl` (racemic), the solubility in data set [1] was determined as 158 µM (≈ 92.7 µg/mL). Moreover, the permeability in data set [2] turned out to be 29%. Moreover, the Vd/F in [9] worked out at 5.5 L/kg. In addition, the result in the data set on Mus musculus [10] and in the data set on Mus musculus [14] was Active. In addition, in data set [4], the “fold change (FC)” value amounted to 22. In data set [11], this molecule gave a bioavailability of 11%. The molecule further had a Cmax in [12] of 160 ng/mL. Besides, the EC50 came out at 7 nM on Bile acid receptor [5] and 6 nM on Bile acid receptor [7]. Moreover, the CL/F in [13] was 83 mL/min/kg. The same molecule yielded an AUC in [15] of 110 ng·h/mL. The half-life in [16] was 48 min. The Efficacy in [6] was determined as 81%; in data set [8], 102%.
